# A selection: hits, their analogues and other compounds. The true share with any hit is near 1.2%.
# proCasp3 act: activates human procaspase-3; recombinant procaspase-3 D3A, Ac-DEVD-pNA absorbance 405 nm; activation, % at 8.5 µM; hit rate 0.11% among 330,000; AID 463141;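 active means activation above the mean of all tested compounds plus 3 SD, cut at about 21% in these data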;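 further: 0% = DMSO alone and 100% = DMSO wells spiked with extra 5 µM PC-3 D3A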
# Target sequence (P42574 whole entry D9A/D28A/D175A): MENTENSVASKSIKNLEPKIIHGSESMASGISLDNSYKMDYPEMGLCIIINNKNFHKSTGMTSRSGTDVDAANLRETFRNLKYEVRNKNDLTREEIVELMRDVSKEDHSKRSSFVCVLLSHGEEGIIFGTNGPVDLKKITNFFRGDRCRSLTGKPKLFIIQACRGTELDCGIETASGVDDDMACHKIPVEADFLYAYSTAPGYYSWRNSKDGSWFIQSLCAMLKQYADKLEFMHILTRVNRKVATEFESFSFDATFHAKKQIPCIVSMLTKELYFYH
#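 Assay system: Procaspase-3 D3A mutant, all three cleavage aspartates alanine. Buffer or medium: Zinc-free HEPES saline buffer with Triton X-100. Times: 1 h compound preincubation, 2 h substrate hydrolysis at 25 °C. Measured by: 405 nm absorbance of p-nitroaniline, reads at 0 and 120 min. Read-out basis: percent activation relative to control range. Replicates: singlicate.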
# Yeast superoxide: lowers age-related superoxide in aged yeast cells. S. cerevisiae aged cells, superoxide DHE fluorescence; active compounds read low. superoxide response (% of plate mean), % at 10 µM. AID 2690. hit rate 0.18% among 330,000;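 active means superoxide response under a set limit, about three screen SD below normal, cut at about 65% in these data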;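 further: yeast aged for seven days with compound at 30 °C before DHE staining; 100% = average MFI of all compound-treated wells on the plate with controls excluded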
# ASAP1 GAP inh: inhibitors of human ASAP1 ArfGAP activity; Q9ULH1; ASAP1-stimulated ARF1 GTP hydrolysis, GDP FP detection; inhibition, % at 16.5 µM; hit rate 0.19% among 360,000; AID 624377; in the data active means inhibition above about 25%;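 further: 0% = vehicle with enzyme and substrate and 100% = no enzyme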
# Target sequence (Q9ULH1 325-724 limits assumed): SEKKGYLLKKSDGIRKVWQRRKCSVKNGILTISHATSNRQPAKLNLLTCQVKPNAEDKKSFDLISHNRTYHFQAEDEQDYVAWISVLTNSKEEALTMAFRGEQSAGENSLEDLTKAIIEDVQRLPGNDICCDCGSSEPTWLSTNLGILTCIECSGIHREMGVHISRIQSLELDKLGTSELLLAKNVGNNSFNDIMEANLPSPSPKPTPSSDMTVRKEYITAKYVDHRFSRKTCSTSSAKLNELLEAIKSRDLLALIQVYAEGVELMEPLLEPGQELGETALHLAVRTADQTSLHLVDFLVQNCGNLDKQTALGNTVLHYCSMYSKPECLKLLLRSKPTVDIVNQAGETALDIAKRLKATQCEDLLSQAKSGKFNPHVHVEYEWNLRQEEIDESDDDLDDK
# ARFGAP1 inhibitor: inhibits rat ARF GTPase activating protein 1 | inhibition, % at 16.5 µM | Q62848 | AID 651572 | hit rate 0.26% among 360,000 | Arfgap1-stimulated ARF1 GTP hydrolysis, GDP FP detection;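 active means inhibition above a per-plate limit, mean inhibition of low control wells plus 3 SD, cut at about 25% in these data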;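 further: 0% = DMSO wells with enzyme and 100% = wells lacking Arfgap1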
#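 System: truncated rat Arfgap1 GAP domain / Medium: HEPES-based buffer, pH 7.5 / Also added: N-terminally truncated human ARF1-GTP substrate / Incubation: enzyme reaction 120 min at 25 °C after 20 min preincubation / Measured by: FP of antibody-bound GDP Alexa 633 tracer, ex 620/em 688 nm / Replicates: singlicate, each compound tested once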
# procasp7 counter: activates human procaspase-7, counter-screen for procaspase-3 activators. P55210. recombinant procaspase-7, Ac-DEVD-pNA absorbance 405 nm; D23A/D198A/D206A triple mutant, cannot self-cleave; scale: DMSO 0, 5 µM enzyme 100. activation, % at 8.5 µM. hit rate 0.093% among 330,000. AID 463210;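 active means percent activation above the screen-wide mean plus 3 SD, cut at about 25% in these data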
#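 Detection: p-Nitroaniline absorbance at 405 nm, read at 0 and 120 min; system: Uncleavable procaspase-7 mutant enzyme; evaluation: % activation from two-timepoint absorbance difference, scaled to controls; times: 1 h enzyme–compound preincubation and 2 h substrate reaction, both 25 °C; buffer or medium: Zinc-free HEPES pH 7.4 with 300 mM NaCl, 0.01% Triton X-100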
# LANA-H2B inh: blocks KSHV LANA binding to histone H2A/H2B | AID 2629 | hit rate 0.6% among 320,000 | inhibition, % (test concentration not listed) | Q9QR71 | cell-free LANA-H2A/H2B peptide, fluorescence polarization; in the data active means inhibition mostly above about 10%, no sharp cut-off; inactive means mostly below about 6.7%
# ARFGAP1 confirm: confirmation of rat ARFGAP1 inhibitors; shares compounds with ARFGAP1 inhibitor; ARFGAP1-stimulated ARF1 GTP hydrolysis, GDP tracer FP; inhibition, % at 16.5 µM; hit rate 30% among 890;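 active means average inhibition over triplicates above the hit cutoff set in the earlier primary screen, cut at about 25% in these data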;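 further: 0% = Arfgap1 plus ARF1-GTP with DMSO and 100% = wells lacking Arfgap1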
# Starred values were filed as active, the others as inactive; i = inactive; x = not tested or not shown.
SMILES,proCasp3 act,Yeast superoxide,ASAP1 GAP inh,ARFGAP1 inhibitor,procasp7 counter,LANA-H2B inh,ARFGAP1 confirm
O=C1C(=Cc2cccs2)Oc2ccccc21,x,x,14,1,x,x,x
COc1cccc(C(NC(C)=O)c2nc(-c3ccc(N(C)C)cc3)cs2)c1 (stereo not drawn),x,x,-8,-4,x,x,x
CC(C)=CCc1c2c(c(O)c3c(=O)c4c(oc13)-c1cc(O)c(O)cc1OC4C=C(C)C)C=CC(C)(C)O2 (stereo not drawn),1,94,x,x,7,1,x
COc1ccc2cc(C(=O)/C=C/c3cc(OC)c(O)c(OC)c3)ccc2c1,-9,101,14,26*,3,-5,13
NS(=O)(=O)c1ccc(NC(=O)/C=C/c2ccc(S(=O)(=O)NCc3ccco3)cc2)cc1,2,100,11,8,-9,-2,x
CNC12CCc3cc(OC)c(OC)c(c31)-c1cc3c(cc1C2)OCO3 (stereo not drawn),x,x,9,-7,x,x,x
CCOC(=O)N1CCN(C(=O)/C=C/c2ccc([N+](=O)[O-])cc2)CC1,1,81,6,-6,9,-7,x
O=C1c2cccc3c(N4CCCCC4)ccc(c23)C(=O)N1c1cccc(O)c1,-8,98,3,-3,-9,9,x
O=C(O)CSc1cccc2cccnc12,11,101,-1,2,-6,0,x
CNS(=O)(=O)c1cccc(C(=O)NCC(c2cccs2)N2CCOCC2)c1 (stereo not drawn),-1,88,2,26*,3,1,-1
O=C(O)c1cccc2c1C(=O)c1ccccc1-2,-8,99,1,4,8,1,x
C[C@@H]1CCCCO[C@H](CN(C)Cc2ccc(C(=O)O)cc2)[C@H](C)CN([C@@H](C)CO)C(=O)c2cc(NC(=O)Nc3ccc(C(F)(F)F)cc3)ccc2O1,x,x,7,25*,x,x,0
CCN1CCN(c2ccc(S(=O)(=O)N3CCCCC3)cc2NC(=O)/C=C/c2ccc(OC(F)F)cc2)CC1,2,96,5,11,0,-4,x
COc1ccc(C(=O)N/C(=C\c2ccccc2)C(=O)NCc2cccnc2)cc1,-1,93,-4,25*,-6,-2,2
COc1ccccc1N1CCN(C(=O)c2cc3n(n2)C(C(F)(F)F)CC(c2ccco2)N3)CC1 (stereo not drawn),-7,111,0,30*,0,0,-3
O=c1[nH]c2ccccc2nc1-c1c[nH]c2ccccc12,-17,97,4,26*,-14,-2,13
O=C(N/N=C/c1sc(=O)n(Cc2ccc(Br)cc2)c1Cl)c1ccco1,0,114,23,39*,-5,-2,54*
O=C(/C=C/c1ccc(Cl)cc1)NC(=S)Nc1ccc(NC(=O)c2ccco2)cc1,-1,115,22,86*,1,2,110*
Cc1cc(C)c(S(=O)(=O)c2ccc(F)cc2C)c(Cl)n1,11,100,9,30*,6,-1,1
Cc1nc(-c2cccc(S(=O)(=O)N3CC(C)CC(C)C3)c2)cs1 (stereo not drawn),-3,91,-11,26*,0,3,2
CN1CCN(CCCNC(=O)Nc2cccc3ccccc23)CC1,-2,104,-2,8,2,5,x
CCCc1c(C(=O)N/N=C/c2ccco2)nnn1-c1nonc1N,1,84,-2,6,-8,4,x
CC1=CC2=NC(=O)CC(C)(C(=O)N(CC(=O)NC(C)(C)C)Cc3cccs3)N2C=C1 (stereo not drawn),8,96,-14,-3,-3,-1,x
COc1ccc(S(=O)(=O)NCc2cccnc2)cc1NC(=O)c1ccc(Cl)cc1,-1,104,3,25*,7,0,1
CC1CCCN(C(=O)Cn2nnc(-c3cccnc3)n2)C1 (stereo not drawn),7,95,-6,26*,13,1,8
SMILES,proCasp3 act,Yeast superoxide,ASAP1 GAP inh,ARFGAP1 inhibitor,procasp7 counter,LANA-H2B inh,ARFGAP1 confirm
Clc1ccc2c(N/N=C/c3ccccc3Br)ccnc2c1,-10,91,1,27*,-10,4,26*
CC(=O)N1c2ccc(S(=O)(=O)NCC3CCC(C(=O)Nc4cc(C)ccn4)CC3)cc2CC1C (stereo not drawn),3,94,-5,-5,6,4,x
O=C(CN(C(=O)c1csnn1)c1ccccc1F)NCc1ccc2c(c1)OCO2,0,115,4,25*,0,-9,4
COc1cccc(Nc2nc(-c3sc(NC(=O)c4ccccc4)nc3C)cs2)c1,2,x,12,26*,-1,-3,15
Brc1ccc2nc(-c3ccc(CN4CCC5(CC4)CNc4ccccc45)cc3)c(-c3ccccc3)nc2c1,x,x,5,26*,x,x,7
CC1(c2ccc(Cl)cc2)NC(=O)N(CN2CCOCC2)C1=O (stereo not drawn),-1,90,-3,-4,0,1,x
CC(OC(=O)/C=C/c1ccccc1)C(=O)N1CCc2ccccc21 (stereo not drawn),-4,121,7,6,-1,-3,x
O=C(NCCc1ccccc1Cl)[C@@H]1CCCN1C(=O)[C@@H](NC(=O)N1CCOCC1)C1CCCCC1,x,x,-6,-6,x,x,x
CCCN(C(=O)CSCC(=O)Nc1cccc(C)c1)c1c(N)n(Cc2ccccc2)c(=O)[nH]c1=O,2,103,8,5,-12,0,x
Cc1ccccc1C(=O)N[C@H](C(=O)N1CCC[C@H]1C(=O)NC1CCCC1)c1ccccc1,x,x,-3,-6,x,x,x
Clc1ccc2c(N/N=C/c3cccc(Br)c3)ccnc2c1,-44,127,16,38*,-21,-1,63*
CCN(CC(=O)Nc1ccc(NC(C)=O)cc1)C(=O)c1ccc(Sc2nncn2C)c([N+](=O)[O-])c1,x,x,9,8,x,x,x
CCn1c2ccccc2c2cc(NC(=O)CSc3nnc(-c4cccc(OC)c4)n3N)ccc21,-9,105,1,31*,-7,-3,26*
CCn1c(COc2cc(C)ccc2C(C)C)nnc1SCC(=O)Nc1nccs1,1,96,-6,25*,3,-3,-5
CCOc1ccc(-c2nnn(CC(=O)NCc3ccc4c(c3)OCO4)n2)cc1,11,106,-3,29*,9,2,12
CCOCCC(=O)Nc1ccc2c(c1)c(=O)n(C)n2CC=C(C)C,x,x,7,0,x,x,x
Cc1ccc(S(=O)(=O)N/N=C\c2cn(CC(N)=O)c3ccccc23)cc1,2,102,0,30*,0,3,-7

# Screening data from PubChem.
